# pIC50: −log10 of the molar value. Active and inactive are the calls of the source. The calls are words filed in the database; no cut-off is given here.
# Tests used:
# [1] = molecular target: Serine/threonine-protein kinase PLK1 (Homo sapiens, UniProt P53350); experiment: Inhibition of human PLK
# [2] = molecular target: Mitogen-activated protein kinase 1 (Mus musculus) (UniProt P63085); experiment: Inhibition of mouse MAPK1 at 10 uM relative to control
# [3] = system: Rattus norvegicus; experiment: Insulin sensitizing activity in Sprague-Dawley rat hyperinsulinemic-euglycemic glucose clamp model assessed as human insulin level during infusion of human insulin at 6000 ug/kg/min, iv for 2 mins followed by 300 ug/kg/min, iv for 28 mins measured during clamp 1 (reference value: 1.7 +/- 0.1 nM); assay type: functional; conditions: time 30 min, 0.5 h
# Outline: (§1)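 Anesthetized rats; hyperinsulinemic–euglycemic clamp with human insulin infused. A baseline clamp (Clamp1) was followed by a second clamp (Clamp2) with vehicle or drug i.v. The drug was given as a low dose (1000 μg kg−1 + 50 μg kg min−1) or a high dose (6000 μg kg−1 + 300 μg kg min−1). Steady-state glucose infusion rate for euglycemia was recorded, with plasma glucose, human insulin and total insulin; mean ± SEM, n = 4–5/group.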
# [4] = system: Rattus norvegicus; experiment: Insulin sensitizing activity in Sprague-Dawley rat hyperinsulinemic-euglycemic glucose clamp model assessed as human insulin level during infusion of human insulin at 1000 ug/kg/min, iv for 2 mins followed by 50 ug/kg/min, iv for 28 mins measured during clamp 1 (reference value: 1.7 +/- 0.1 nM); assay type: functional; conditions: time 30 min, 0.5 h; outline: as §1
# [5] = system: Rattus norvegicus; experiment: Insulin sensitizing activity in Sprague-Dawley rat hyperinsulinemic-euglycemic glucose clamp model assessed as basal total insulin level during infusion of human insulin at 6000 ug/kg/min, iv for 2 mins followed by 300 ug/kg/min, iv for 28 mins (reference value: 0.3 +/- 0.1 nM); assay type: functional; conditions: time 30 min, 0.5 h; outline: as §1
# [6] = molecular target: Serine/threonine-protein kinase Chk2 (Homo sapiens) (UniProt O96017); experiment: Inhibition of human CHK2 at 10 uM relative to control
# [7] = molecular target: Ribosomal protein S6 kinase alpha-1 (Homo sapiens) (UniProt Q15418); experiment: Inhibition of MAPK Activated Protein Kinase-1a (unknown origin) at 10 uM relative to control
# [8] = molecular target: Mitogen-activated protein kinase 11 (Homo sapiens) (UniProt Q15759); experiment: Inhibition of human p38b at 10 uM relative to control
# [9] = molecular target: MAP kinase-activated protein kinase 5 (Homo sapiens) (UniProt Q8IW41); experiment: Inhibition of human MAPKAPK5 at 10 uM relative to control
# [10] = molecular target: MAP kinase-activated protein kinase 2 (Homo sapiens) (UniProt P49137); experiment: Inhibition of MAPK Activated Protein Kinase-2 (unknown origin) at 10 uM relative to control
# [11] = system: Rattus norvegicus; experiment: Insulin sensitizing activity in Sprague-Dawley rat hyperinsulinemic-euglycemic glucose clamp model assessed as glucose infusion rate required to maintain euglycemia during infusion of human insulin at 6000 ug/kg/min, iv for 2 mins followed by 300 ug/kg/min, iv for 28 mins measured during clamp 1 (reference value: 124 +/- 4 umol/min/kg); assay type: functional; conditions: time 30 min, 0.5 h; outline: as §1
# [12] = molecular target: Tyrosine-protein kinase JAK3 (Homo sapiens, UniProt P52333); experiment: Inhibition of human JAK3
# [13] = molecular target: Aurora kinase B (Homo sapiens, UniProt Q96GD4); experiment: Inhibition of human AurKB
# [14] = molecular target: MAP kinase-activated protein kinase 3 (Homo sapiens) (UniProt Q16644); experiment: Inhibition of human MAPKAP-K3 at 10 uM relative to control
# [15] = Toxicity in Sprague-Dawley rat assessed as change in heart rate at 1000 ug/kg, iv for 2 mins followed by 50 ug/kg/min, iv for 28 mins; assay type: organism-based; conditions: in vivo, 1 mg/kg, 0.5 h, time 30 min
# Outline: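 Overnight-fasted anesthetized rats got three consecutive escalating i.v. doses over 30 min each (n = 4/group). Heart rate and blood pressure were followed alongside end-of-interval blood samples for plasma drug exposure, glucose and insulin (relative HOMA index experiments).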
# [16] = system: Rattus norvegicus; experiment: Insulin sensitizing activity in Sprague-Dawley rat hyperinsulinemic-euglycemic glucose clamp model assessed as glucose level during infusion of human insulin at 1000 ug/kg/min, iv for 2 mins followed by 50 ug/kg/min, iv for 28 mins measured during clamp 2 by colorimetry (reference value: 8.1 +/- 0.7 mM); assay type: functional; conditions: time 30 min, 0.5 h; outline: as §1
# [17] = molecular target: Mitogen-activated protein kinase 15 (Homo sapiens) (UniProt Q8TD08); experiment: Inhibition of human MAPK15 at 10 uM relative to control
# [18] = molecular target: Mitogen-activated protein kinase 10 (Homo sapiens) (UniProt P53779); experiment: Inhibition of human JNK3 at 10 uM relative to control
# [19] = system: Rattus norvegicus; experiment: Insulin sensitizing activity in Sprague-Dawley rat hyperinsulinemic-euglycemic glucose clamp model assessed as total insulin level during infusion of human insulin at 1000 ug/kg/min, iv for 2 mins followed by 50 ug/kg/min, iv for 28 mins measured during clamp 2 (reference value: 2.2 +/- 0.1 nM); assay type: functional; conditions: time 30 min, 0.5 h; outline: as §1
# [20] = system: Rattus norvegicus; experiment: Insulin sensitizing activity in Sprague-Dawley rat hyperinsulinemic-euglycemic glucose clamp model assessed as glucose level during infusion of human insulin at 6000 ug/kg/min, iv for 2 mins followed by 300 ug/kg/min, iv for 28 mins measured during clamp 1 by colorimetry (reference value: 8.4 +/- 0.8 mM); assay type: functional; conditions: time 30 min, 0.5 h; outline: as §1
# [21] = molecular target: Mitogen-activated protein kinase 13 (Homo sapiens) (UniProt O15264); experiment: Inhibition of human MAPK13 at 10 uM relative to control
# [22] = Inhibition of PI3Kbeta in Beagle dog whole blood assessed as reduction in ADP-induced thrombus formation at 1 uM relative to control; conditions: Canis lupus familiaris, condition thrombotic disease
# [23] = molecular target: DNA-dependent protein kinase catalytic subunit (Homo sapiens, UniProt P78527); experiment: Inhibition of human DNA-PK assessed as reduction in protein phosphorylation by ELISA
# Outline: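 Recombinant human DNA-PK was tested in a functional assay, with substrate protein phosphorylation read by ELISA. IC50 is reported as mean ± SEM, with the number of determinations given.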
# [24] = molecular target: Serine/threonine-protein kinase pim-1 (Homo sapiens) (UniProt P11309); experiment: Inhibition of human PIM1 at 10 uM relative to control
# [25] = molecular target: Serine/threonine-protein kinase PAK 4 (Homo sapiens) (UniProt O96013); experiment: Inhibition of human PAK4 at 10 uM relative to control
# [26] = system: Canis familiaris; experiment: Antithrombotic activity in Beagle dog model of arterial thrombosis and bleeding assessed as increase in bleeding time at 0.005 to 0.24 ug/kg/min, iv via bolus for 29 mins and measured for 15 mins; assay type: functional, organism-based; conditions: Canis lupus familiaris
# Outline: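 Modified Folts' model of thrombosis in a damaged, stenosed femoral artery of anesthetized dogs. Animals first received saline vehicle. Consecutive i.v. doses then followed, each given over a 30-min period as a bolus (0.03–1.3 μg kg−1) plus an infusion (0.005–0.24 μg kg min−1). Read-outs were cyclic flow reductions, expressed as % restoration of blood flow, plus bleeding time, blood loss and plasma drug exposure. Mean ± SEM, n = 6.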
# [27] = molecular target: RAC-beta serine/threonine-protein kinase (Homo sapiens) (UniProt P31751); experiment: Inhibition of human AKT2 at 10 uM relative to control
# [28] = molecular target: Serine/threonine-protein kinase Nek2 (Homo sapiens) (UniProt P51955); experiment: Inhibition of human NEK2a at 10 uM relative to control
# Aurora kinase B, sequence (Q96GD4 whole entry): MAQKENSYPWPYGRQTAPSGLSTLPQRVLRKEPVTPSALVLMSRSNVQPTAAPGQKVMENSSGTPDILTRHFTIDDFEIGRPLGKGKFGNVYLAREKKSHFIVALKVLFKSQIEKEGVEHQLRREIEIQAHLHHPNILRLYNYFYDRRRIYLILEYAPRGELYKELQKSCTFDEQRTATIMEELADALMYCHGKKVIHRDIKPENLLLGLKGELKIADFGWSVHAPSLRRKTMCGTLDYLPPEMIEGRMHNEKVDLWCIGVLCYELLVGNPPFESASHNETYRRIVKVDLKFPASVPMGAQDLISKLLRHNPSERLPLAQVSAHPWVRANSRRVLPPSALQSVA
# Serine/threonine-protein kinase Chk2 (Homo sapiens), sequence (O96017 whole entry): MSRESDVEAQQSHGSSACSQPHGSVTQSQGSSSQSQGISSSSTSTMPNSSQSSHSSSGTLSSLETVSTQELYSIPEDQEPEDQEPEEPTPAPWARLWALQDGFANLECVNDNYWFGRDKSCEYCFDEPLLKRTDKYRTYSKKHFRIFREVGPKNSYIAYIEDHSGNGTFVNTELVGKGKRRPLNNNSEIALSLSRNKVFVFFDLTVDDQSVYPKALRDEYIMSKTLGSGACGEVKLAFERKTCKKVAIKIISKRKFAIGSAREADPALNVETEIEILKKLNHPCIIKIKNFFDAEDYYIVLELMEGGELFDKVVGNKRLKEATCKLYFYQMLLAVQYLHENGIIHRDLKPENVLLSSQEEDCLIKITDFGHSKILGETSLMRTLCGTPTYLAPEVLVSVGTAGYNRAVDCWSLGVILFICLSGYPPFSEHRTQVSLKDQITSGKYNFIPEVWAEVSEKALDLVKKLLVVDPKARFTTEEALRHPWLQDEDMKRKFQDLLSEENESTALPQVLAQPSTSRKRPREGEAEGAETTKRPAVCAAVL
# MAP kinase-activated protein kinase 2 (Homo sapiens), sequence (P49137 whole entry, looked up, the tested form may be a part): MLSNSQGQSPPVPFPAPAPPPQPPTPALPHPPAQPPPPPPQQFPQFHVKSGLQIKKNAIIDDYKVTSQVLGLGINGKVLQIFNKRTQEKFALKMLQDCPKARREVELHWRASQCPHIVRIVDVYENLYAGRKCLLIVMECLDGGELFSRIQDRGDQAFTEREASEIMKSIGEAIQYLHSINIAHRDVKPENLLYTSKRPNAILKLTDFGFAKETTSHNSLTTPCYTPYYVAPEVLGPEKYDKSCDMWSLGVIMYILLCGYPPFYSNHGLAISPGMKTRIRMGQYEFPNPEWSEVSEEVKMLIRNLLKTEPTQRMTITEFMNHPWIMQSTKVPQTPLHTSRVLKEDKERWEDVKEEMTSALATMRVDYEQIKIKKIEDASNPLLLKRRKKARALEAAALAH
# Serine/threonine-protein kinase pim-1 (Homo sapiens), sequence (P11309 whole entry, looked up): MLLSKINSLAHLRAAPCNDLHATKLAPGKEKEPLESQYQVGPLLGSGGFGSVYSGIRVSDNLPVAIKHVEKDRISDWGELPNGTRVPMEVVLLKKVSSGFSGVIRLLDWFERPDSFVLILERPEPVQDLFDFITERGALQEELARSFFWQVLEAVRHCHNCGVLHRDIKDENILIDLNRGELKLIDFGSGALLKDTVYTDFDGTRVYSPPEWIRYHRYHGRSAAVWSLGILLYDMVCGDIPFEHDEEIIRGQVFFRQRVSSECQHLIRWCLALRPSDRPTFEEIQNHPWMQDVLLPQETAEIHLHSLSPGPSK
# RAC-beta serine/threonine-protein kinase (Homo sapiens), sequence (P31751 whole entry): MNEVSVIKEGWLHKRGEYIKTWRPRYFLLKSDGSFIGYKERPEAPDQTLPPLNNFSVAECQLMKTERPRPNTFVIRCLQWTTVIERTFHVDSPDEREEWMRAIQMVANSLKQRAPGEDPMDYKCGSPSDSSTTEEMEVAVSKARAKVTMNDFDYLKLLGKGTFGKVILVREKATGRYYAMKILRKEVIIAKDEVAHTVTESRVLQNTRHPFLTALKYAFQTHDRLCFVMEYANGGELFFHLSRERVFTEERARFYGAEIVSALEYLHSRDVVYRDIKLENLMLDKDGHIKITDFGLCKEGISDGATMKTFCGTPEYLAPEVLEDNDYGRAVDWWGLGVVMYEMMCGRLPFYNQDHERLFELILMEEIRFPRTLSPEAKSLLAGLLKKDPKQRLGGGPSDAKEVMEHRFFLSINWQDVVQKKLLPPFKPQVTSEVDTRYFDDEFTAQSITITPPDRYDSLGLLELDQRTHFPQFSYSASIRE
# Tyrosine-protein kinase JAK3, sequence (P52333 whole entry): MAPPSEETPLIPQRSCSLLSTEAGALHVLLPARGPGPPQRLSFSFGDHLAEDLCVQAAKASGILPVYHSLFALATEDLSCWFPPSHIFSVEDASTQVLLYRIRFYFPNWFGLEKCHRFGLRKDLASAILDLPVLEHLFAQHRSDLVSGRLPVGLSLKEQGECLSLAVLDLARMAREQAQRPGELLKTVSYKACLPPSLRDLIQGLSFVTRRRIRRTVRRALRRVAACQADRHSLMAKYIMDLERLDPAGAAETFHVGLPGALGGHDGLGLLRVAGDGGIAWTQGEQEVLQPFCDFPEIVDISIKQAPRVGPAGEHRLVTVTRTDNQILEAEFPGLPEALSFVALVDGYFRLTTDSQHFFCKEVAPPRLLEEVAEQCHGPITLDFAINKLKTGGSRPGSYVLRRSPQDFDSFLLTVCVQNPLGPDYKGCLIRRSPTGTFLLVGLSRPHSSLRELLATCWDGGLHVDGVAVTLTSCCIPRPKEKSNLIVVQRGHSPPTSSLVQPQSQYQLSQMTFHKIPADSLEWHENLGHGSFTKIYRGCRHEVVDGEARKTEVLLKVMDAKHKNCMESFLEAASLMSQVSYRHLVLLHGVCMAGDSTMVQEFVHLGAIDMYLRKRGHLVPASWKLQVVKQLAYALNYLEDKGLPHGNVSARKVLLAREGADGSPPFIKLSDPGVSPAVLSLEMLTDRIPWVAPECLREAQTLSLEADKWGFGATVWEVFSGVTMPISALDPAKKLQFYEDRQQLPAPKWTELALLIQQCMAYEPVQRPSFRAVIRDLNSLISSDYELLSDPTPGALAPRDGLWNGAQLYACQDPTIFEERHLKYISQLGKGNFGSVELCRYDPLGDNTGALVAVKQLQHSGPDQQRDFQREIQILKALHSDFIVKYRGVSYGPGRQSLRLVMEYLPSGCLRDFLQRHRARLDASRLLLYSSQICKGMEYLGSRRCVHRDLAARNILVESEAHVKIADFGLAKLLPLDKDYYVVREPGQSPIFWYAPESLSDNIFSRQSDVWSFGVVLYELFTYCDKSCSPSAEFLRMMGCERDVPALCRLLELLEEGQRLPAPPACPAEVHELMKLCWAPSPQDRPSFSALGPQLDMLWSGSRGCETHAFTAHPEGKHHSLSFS
# Mitogen-activated protein kinase 11 (Homo sapiens), sequence (Q15759 whole entry): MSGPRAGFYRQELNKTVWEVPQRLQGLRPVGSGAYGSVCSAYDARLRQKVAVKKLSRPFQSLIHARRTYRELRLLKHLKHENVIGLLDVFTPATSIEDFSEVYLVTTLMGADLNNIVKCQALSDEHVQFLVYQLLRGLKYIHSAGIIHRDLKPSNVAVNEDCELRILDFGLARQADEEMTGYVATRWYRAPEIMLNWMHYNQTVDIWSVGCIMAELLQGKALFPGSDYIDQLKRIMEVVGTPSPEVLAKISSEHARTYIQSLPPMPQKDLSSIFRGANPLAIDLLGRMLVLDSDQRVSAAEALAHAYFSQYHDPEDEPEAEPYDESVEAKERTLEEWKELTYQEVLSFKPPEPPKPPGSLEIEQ
# Mitogen-activated protein kinase 1 (Mus musculus), sequence (P63085 whole entry, the tested form may be a part): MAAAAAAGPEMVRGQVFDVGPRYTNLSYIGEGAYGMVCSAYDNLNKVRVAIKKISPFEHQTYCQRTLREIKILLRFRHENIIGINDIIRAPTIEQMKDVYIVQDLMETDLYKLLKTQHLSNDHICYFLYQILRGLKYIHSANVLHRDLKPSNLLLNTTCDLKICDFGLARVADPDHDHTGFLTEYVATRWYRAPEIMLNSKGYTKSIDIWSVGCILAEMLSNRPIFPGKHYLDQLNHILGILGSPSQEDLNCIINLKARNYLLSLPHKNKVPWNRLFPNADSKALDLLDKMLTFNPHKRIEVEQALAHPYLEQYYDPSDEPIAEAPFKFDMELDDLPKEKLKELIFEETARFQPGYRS
# Mitogen-activated protein kinase 13 (Homo sapiens), sequence (O15264 whole entry): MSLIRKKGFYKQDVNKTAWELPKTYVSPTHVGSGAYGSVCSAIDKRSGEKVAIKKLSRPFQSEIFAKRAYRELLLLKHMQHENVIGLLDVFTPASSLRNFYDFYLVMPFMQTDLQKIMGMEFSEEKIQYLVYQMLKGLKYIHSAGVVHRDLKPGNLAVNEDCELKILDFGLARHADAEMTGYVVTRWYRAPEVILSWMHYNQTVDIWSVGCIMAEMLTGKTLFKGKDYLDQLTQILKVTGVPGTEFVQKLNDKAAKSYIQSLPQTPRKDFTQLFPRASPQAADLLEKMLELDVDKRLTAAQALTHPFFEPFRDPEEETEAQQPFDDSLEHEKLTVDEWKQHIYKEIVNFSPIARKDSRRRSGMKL
# Mitogen-activated protein kinase 15 (Homo sapiens), sequence (Q8TD08 whole entry): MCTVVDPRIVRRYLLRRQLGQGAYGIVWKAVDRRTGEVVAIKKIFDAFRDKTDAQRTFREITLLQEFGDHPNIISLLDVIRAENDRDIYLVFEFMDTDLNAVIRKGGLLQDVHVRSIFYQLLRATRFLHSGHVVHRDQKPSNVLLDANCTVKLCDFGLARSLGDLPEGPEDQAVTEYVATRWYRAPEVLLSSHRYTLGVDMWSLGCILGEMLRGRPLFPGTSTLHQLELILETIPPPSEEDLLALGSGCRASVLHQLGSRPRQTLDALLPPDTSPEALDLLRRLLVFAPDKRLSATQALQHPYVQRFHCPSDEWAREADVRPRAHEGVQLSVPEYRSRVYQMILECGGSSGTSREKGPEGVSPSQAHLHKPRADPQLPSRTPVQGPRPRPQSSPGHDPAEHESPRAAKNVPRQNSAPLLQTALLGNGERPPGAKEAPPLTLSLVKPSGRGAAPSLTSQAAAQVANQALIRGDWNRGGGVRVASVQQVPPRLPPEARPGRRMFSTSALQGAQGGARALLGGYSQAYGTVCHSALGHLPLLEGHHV
structure (smiles),measurement,setting,value
Cc1cc([C@@H](C)Nc2ccccc2C(=O)O)c2nc(N3CCOCC3)cc(=O)n2c1 [AZD-6482],pIC50,[1],4.08
same,inhibition,[2],3.6%
same,Activity,[3],1.9 nM
same,Activity,[4],1.8 nM
same,Activity,[5],0.4 nM
same,inhibition,[6],9.9%
same,inhibition,[7],1.6%
same,inhibition,[8],18%
same,inhibition,[9],9.9%
same,inhibition,[10],13%
same,Activity,[11],106 µmol/min/kg
same,pIC50,[12],< 3.70
same,pIC50,[13],4.55
same,inhibition,[14],8.3%
same,Activity,[15],Non-Toxic
same,Activity,[16],7.2 mM
same,inhibition,[17],14%
same,inhibition,[18],4.4%
same,Activity,[19],2.2 nM
same,Activity,[20],7.6 mM
same,inhibition,[21],-10%
same,inhibition at 1 µM,[22],> 80%
same,pIC50,[23],6.38
same,inhibition,[24],24%
same,inhibition,[25],-6.4%
same,Activity,[26],inactive
same,inhibition,[27],16%
same,inhibition,[28],1.3%
